# The source made the active and inactive calls. The rule behind the calls is not given here.
# Assays:
# [1] = molecular target: T1, Nociceptin receptor (Homo sapiens, UniProt P41146); assay: Displacement of [125I][Tyr14]nociceptin from human cloned NOP receptor expressed in CHO cells; format: cell-based
# [2] = molecular target: T1, Nociceptin receptor; assay: Agonist activity at human NOP assessed as stimulation of GDP-induced [35S]GTPgammaS binding; format: functional
# How it was run: (§1)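 Functional agonism measured as enhancement of [35S]GTPγS binding in the presence of GDP, using membranes from cells transfected with the receptor. Values are means of 2–3 experiments.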
# [3] = molecular target: T2, Mu-type opioid receptor (Homo sapiens, UniProt P35372); assay: Binding affinity to human mu opioid assessed as stimulation of GDP-induced [35S]GTPgammaS binding at 10 uM; format: functional
# How it was run: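 Agonist function read as enhancement of [35S]GTPγS binding to receptor-expressing membranes in the presence of GDP. Percent stimulation is given at 10 µM test compound. Values are means of at least 2–3 experiments.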
# [4] = molecular target: T2, Mu-type opioid receptor; assay: Displacement of [3H]diprenorphine from human mu opioid receptor expressed in CHO cells; format: cell-based
# [5] = molecular target: T3, Nuclear receptor subfamily 1 group I member 2 (Homo sapiens, UniProt O75469); assay: Activity at human PXR assessed as induction of CYP3A4 activity in human hepatocytes at 1 uM relative to rifampicin; format: cell-based, Hepatocyte
# T3 sequence (O75469 whole entry): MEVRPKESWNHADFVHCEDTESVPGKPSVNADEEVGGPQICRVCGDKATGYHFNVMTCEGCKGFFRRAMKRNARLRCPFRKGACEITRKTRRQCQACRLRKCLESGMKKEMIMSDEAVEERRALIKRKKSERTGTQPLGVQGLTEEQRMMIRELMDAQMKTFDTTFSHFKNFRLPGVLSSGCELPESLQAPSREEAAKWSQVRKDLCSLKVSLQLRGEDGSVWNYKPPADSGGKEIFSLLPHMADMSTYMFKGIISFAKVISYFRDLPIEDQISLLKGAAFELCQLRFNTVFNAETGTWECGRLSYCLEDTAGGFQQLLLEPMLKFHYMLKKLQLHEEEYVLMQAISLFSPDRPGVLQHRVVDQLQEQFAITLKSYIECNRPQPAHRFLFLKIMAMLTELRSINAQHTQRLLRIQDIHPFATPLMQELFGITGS
# [6] = molecular target: T2, Mu-type opioid receptor; assay: Agonist activity at human mu opioid assessed as stimulation of GDP-induced [35S]GTPgammaS binding; format: functional; how it was run: as §1
# [7] = molecular target: T1, Nociceptin receptor; assay: Agonist activity at human NOP assessed as stimulation of GDP-induced [35S]GTPgammaS binding at 10 uM; format: functional
# How it was run: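 Functional agonism measured as enhancement of [35S]GTPγS binding in the presence of GDP, using membranes from cells transfected with the receptor. […] Values are means of 2–3 experiments.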
# [8] = AUC (0 to 24 hrs) in rat at 3 mg/kg, po; format: ADME, organism-based; design: time < 24 hr, dose 3 mg/kg, route oral; conditions: plasma
# [9] = Cmax in rat at 3 mg/kg, po; format: ADME, organism-based; design: dose 3 mg/kg, route oral; conditions: in vivo
# [10] = Half life in rat at 3 mg/kg, po; format: ADME, organism-based; design: dose 3 mg/kg, route oral; conditions: in vivo
# [11] = species on record: Cavia porcellus; assay: Anxiolytic activity in Dunkin-Hartley guinea pig pup assessed as reduction in number of vocalization produced due to separation measured after 2 hrs; format: functional
# [12] = Clearance in rat at 3 mg/kg, po; format: ADME, organism-based; design: dose 3 mg/kg, route oral; conditions: in vivo
# [13] = molecular target: Kappa-type opioid receptor (Homo sapiens, UniProt P41145); assay: Displacement of [3H]diprenorphine from human kappa opioid receptor expressed in CHO cells; format: cell-based
# [14] = test system: Rattus norvegicus; assay: Volume of distribution at steady state in rat at 3 mg/kg, po; format: ADME, organism-based; design: dose 3 mg/kg, route oral; conditions: in vivo
# [15] = test system: Rattus norvegicus; assay: Anxiolytic activity in po dosed CD rats assessed as suppression of conditioned paw licking administered twice per day for 14 days measured after 2 hrs of last dose; format: functional
# [16] = test system: Cavia porcellus; assay: Antitussive activity against capsaicin-induced cough in po dosed Hartley guinea pig model after 2 hrs; format: functional
# [17] = molecular target: Delta-type opioid receptor (Homo sapiens, UniProt P41143); assay: Displacement of [3H]diprenorphine from human delta opioid receptor expressed in CHO cells; format: cell-based
# [18] = Oral bioavailability in rat at 3 mg/kg; format: ADME, organism-based; conditions: in vivo
# [19] = test system: Cavia porcellus; assay: Antitussive activity against capsaicin-induced cough in po dosed Hartley guinea pig model after 2 hrs in presence naloxone; format: functional, organism-based
# [20] = test system: Cavia porcellus; assay: Antitussive activity against capsaicin-induced cough in po dosed Hartley guinea pig model after 2 hrs in presence J113397; format: functional, organism-based
# [21] = test system: Cavia porcellus; assay: Antitussive activity against capsaicin-induced cough in po dosed Hartley guinea pig model after 2 hrs in presence naltrexone; format: functional, organism-based
# T1 sequence (P41146 whole entry): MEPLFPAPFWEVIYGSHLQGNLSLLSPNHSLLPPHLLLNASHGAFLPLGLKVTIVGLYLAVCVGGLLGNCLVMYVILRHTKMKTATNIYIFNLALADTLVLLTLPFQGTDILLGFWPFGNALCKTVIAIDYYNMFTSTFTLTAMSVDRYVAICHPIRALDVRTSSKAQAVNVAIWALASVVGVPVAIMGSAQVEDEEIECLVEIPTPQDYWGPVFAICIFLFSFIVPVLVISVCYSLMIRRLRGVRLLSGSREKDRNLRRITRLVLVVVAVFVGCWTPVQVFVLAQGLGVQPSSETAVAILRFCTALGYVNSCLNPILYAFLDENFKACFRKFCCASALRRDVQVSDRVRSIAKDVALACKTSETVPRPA
# T2 sequence (P35372 whole entry): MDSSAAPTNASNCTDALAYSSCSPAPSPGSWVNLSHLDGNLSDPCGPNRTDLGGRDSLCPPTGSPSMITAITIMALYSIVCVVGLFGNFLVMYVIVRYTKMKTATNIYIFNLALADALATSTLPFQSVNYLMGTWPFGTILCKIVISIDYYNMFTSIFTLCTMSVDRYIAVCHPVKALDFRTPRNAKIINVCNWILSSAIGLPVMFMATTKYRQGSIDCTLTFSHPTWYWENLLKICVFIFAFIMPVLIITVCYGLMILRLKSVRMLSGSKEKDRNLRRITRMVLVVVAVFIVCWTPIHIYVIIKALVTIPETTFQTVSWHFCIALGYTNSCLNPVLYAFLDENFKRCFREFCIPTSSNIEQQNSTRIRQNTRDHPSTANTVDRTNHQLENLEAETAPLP
# Chain of Delta-type opioid receptor (P41143 whole entry): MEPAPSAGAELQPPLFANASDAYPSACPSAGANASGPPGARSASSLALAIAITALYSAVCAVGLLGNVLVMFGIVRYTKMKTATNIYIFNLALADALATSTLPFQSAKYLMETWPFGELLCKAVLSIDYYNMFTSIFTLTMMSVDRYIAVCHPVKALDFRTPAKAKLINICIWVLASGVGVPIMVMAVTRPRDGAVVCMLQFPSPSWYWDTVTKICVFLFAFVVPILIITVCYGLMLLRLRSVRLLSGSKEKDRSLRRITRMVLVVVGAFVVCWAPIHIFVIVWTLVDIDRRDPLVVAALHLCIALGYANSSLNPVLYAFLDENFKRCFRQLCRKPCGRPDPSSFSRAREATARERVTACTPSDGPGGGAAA
# Chain of Kappa-type opioid receptor (P41145 whole entry): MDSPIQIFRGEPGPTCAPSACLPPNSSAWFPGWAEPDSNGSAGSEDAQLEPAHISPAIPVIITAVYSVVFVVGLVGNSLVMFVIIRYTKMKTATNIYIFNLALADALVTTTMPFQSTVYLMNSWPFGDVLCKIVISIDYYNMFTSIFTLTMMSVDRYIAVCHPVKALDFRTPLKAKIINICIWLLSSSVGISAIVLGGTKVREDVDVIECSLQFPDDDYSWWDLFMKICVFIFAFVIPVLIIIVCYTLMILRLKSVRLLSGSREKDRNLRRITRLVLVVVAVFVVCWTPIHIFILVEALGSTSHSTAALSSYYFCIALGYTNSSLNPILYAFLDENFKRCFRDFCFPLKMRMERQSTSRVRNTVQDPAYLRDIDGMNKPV
compound,measurement,setting,value
Cc1ccc(C(c2ccccc2Cl)N2C3CCC2CC(O)(C2=NCCCN2)C3)c(Cl)c1 (centres undefined),Ki,[1],3 nM
same,EC50,[2],62 nM
same,Activity,[3],29%
same,Ki,[4],622 nM
NC(=O)c1ccc(C2(C(N)=O)CC3CCC(C2)N3C(c2ccccc2Cl)c2ccccc2Cl)cc1 (centres undefined),Ki,[1],678 nM
same,Ratio,[5],0.05
COC1(c2ccccc2)CC2CCC(C1)N2C(c1ccccc1Cl)c1ccccc1Cl (centres undefined),EC50,[6],545 nM
same,Ki,[1],8 nM
same,EC50,[2],50 nM
same,Ki,[4],636 nM
OC1(c2ccccc2)CC2CCCC(C1)N2C(c1ccccc1)c1ccccc1 (centres undefined),Activity,[7],101%
same,Ki,[1],7.5 nM
same,Ki,[4],514 nM
CNC(=O)NC1(c2ccccc2)CC2CCC(C1)N2C(c1ccccc1Cl)c1ccccc1Cl (centres undefined),Ki,[1],2 nM
same,Ki,[4],27 nM
NC(=O)C1(c2ccc(OC(F)(F)F)cc2)CC2CCC(C1)N2C(c1ccccc1Cl)c1ccccc1Cl (centres undefined),Ki,[1],285 nM
same,Ratio,[5],0.1
O=C(NC1(c2ccccc2)CC2CCC(C1)N2C(c1ccccc1Cl)c1ccccc1Cl)C1CC1 (centres undefined),Ki,[1],11 nM
same,EC50,[2],35 nM
same,Activity,[3],25%
same,Ki,[4],996 nM
NC(=O)C1(c2ccc(F)cc2)CC2CCC(C1)N2C(c1ccccc1Cl)c1ccccc1Cl (centres undefined),EC50,[6],947 nM
same,AUC(0-t) at 24 h,[8],1.27 µM·h
same,Cmax,[9],250 nM
same,half-life,[10],108 min
same,ED50,[11],0.2 mg/kg
same,CL/F,[12],33 mL/min/kg
same,Ki,[13],752 nM
same,Vdss,[14],1.8 L/kg
same,ED50,[15],2.7 mg/kg
same,Ki,[1],16 nM
same,Ratio,[5],0.27
same,EC50,[2],14 nM
same,ED50,[16],0.03 mg/kg
same,Ki,[4],126 nM
same,Ki,[17],1040 nM
same,bioavailability,[18],45%
COC(=O)NC1(c2ccccc2)CC2CCC(C1)N2C(c1ccccc1Cl)c1ccccc1Cl (centres undefined),EC50,[6],782 nM
same,Ki,[1],6 nM
same,EC50,[2],54 nM
same,Ki,[4],576 nM
OC1(c2cccnn2)CC2CCC(C1)N2C(c1ccccc1Cl)c1ccccc1Cl (stereo in doubt; 12c),Ki,[1],3760 nM
Clc1ccccc1C(c1ccccc1Cl)N1C2CCC1CC(c1ccccc1)(c1nc[nH]n1)C2 (centres undefined),Ki,[1],5.3 nM
same,Ki,[4],100 nM
CNC(=O)C1(c2ccccc2)CC2CCC(C1)N2C(c1ccccc1Cl)c1ccccc1Cl (centres undefined),Ki,[1],4.9 nM
same,Ratio,[5],1.29
same,Ki,[4],50 nM
Cc1ccc(C(c2ccccc2Cl)N2C3CCC2CC(O)(C2CCCN2Cc2ccccc2)C3)c(Cl)c1 (centres undefined),Ki,[1],14 nM
same,Ki,[4],1550 nM
OC1(c2cncs2)CC2CCC(C1)N2C(c1ccccc1Cl)c1ccccc1Cl (stereo in doubt; 11b),Ki,[1],19 nM
same,Ki,[4],1490 nM
Cc1ccc(C(c2ccccc2Cl)N2C3CCC2CC(O)(CCCO)C3)c(Cl)c1 (centres undefined),Ki,[1],7.4 nM
same,Ki,[4],306 nM
COc1ccc(CC2(O)CC3CCC(C2)N3C(c2ccccc2Cl)c2ccc(C)cc2Cl)nc1 (centres undefined),Ki,[1],13 nM
same,EC50,[2],90 nM
same,Activity,[3],31%
same,Ki,[4],384 nM
OC1CC2CCC(C1)N2C(c1ccccc1Cl)c1ccccc1Cl (stereo in doubt; 12a),Ki,[1],1090 nM
Cc1ccc(C(c2ccccc2Cl)N2C3CCC2CC(O)(c2ccncn2)C3)c(Cl)c1 (centres undefined),EC50,[6],1690 nM
same,Ki,[1],5.2 nM
same,EC50,[2],50 nM
same,Ki,[4],535 nM
CC(O)CNC(=O)C1(c2ccccc2)CC2CCC(C1)N2C(c1ccccc1Cl)c1ccccc1Cl (centres undefined),Ki,[1],11 nM
same,Ratio,[5],2.38
same,Ki,[4],57 nM
CCNC(=O)C1(c2ccccc2)CC2CCC(C1)N2C(c1ccccc1Cl)c1ccccc1Cl (centres undefined),Ki,[1],7 nM
same,Ratio,[5],1.49
same,Ki,[4],215 nM
Cc1ccc(C(c2ccccc2Cl)N2C3CCC2CC(O)(C2CCCC2)C3)c(Cl)c1 (centres undefined),EC50,[6],709 nM
same,Ki,[1],1.9 nM
same,EC50,[2],16 nM
same,Ki,[4],104 nM
NC1(c2ccccc2)CC2CCC(C1)N2C(c1ccccc1Cl)c1ccccc1Cl (centres undefined),EC50,[6],4520 nM
same,Ki,[1],4 nM
same,EC50,[2],76 nM
same,Ki,[4],458 nM
C[C@H]1CN(C(c2ccccc2)c2ccccc2)CC[C@@]1(O)c1ccccc1,Ki,[1],1570 nM
OC1(c2ccccc2)CC2CCC(C1)N2C(c1ccccc1)c1ccccc1 (centres undefined),Activity,[16],inactive
same,Ki,[4],94 nM
Cc1ccnc(C2(O)CC3CCC(C2)N3C(c2ccccc2Cl)c2ccc(C)cc2Cl)c1 (centres undefined),Ki,[1],7.3 nM
same,Ki,[4],708 nM
N#CC1(c2ccccc2)CC2CCC(C1)N2C(c1ccccc1Cl)c1ccccc1Cl (centres undefined),Ki,[1],100 nM
O/N=C/C1(c2ccccc2)CC2CCC(C1)N2C(c1ccccc1Cl)c1ccccc1Cl (centres undefined),Ki,[1],20 nM
same,EC50,[2],107 nM
same,Activity,[3],29%
same,Ki,[4],601 nM
Cc1ccc(C(c2ccccc2Cl)N2C3CCC2CC(O)(C2CCNC2=O)C3)c(Cl)c1 (centres undefined),Ki,[1],3.6 nM
same,EC50,[2],48 nM
same,Activity,[3],60%
same,Ki,[4],781 nM
COc1ccc(C2(C(N)=O)CC3CCC(C2)N3C(c2ccccc2Cl)c2ccccc2Cl)cc1 (centres undefined),Ki,[1],22 nM
same,Ratio,[5],0.06
same,Ki,[4],59 nM
OC1(c2cncs2)CC2CCC(C1)N2C(c1ccccc1Cl)c1ccccc1Cl (stereo in doubt; 12b),Ki,[1],3000 nM
COCCNC(=O)C1(c2ccccc2)CC2CCC(C1)N2C(c1ccccc1Cl)c1ccccc1Cl (centres undefined),Ki,[1],8.2 nM
same,Ratio,[5],2.35
same,Ki,[4],60 nM
OCC1(c2ccccc2)CC2CCC(C1)N2C(c1ccccc1Cl)c1ccccc1Cl (centres undefined),EC50,[6],2140 nM
same,Ki,[1],6 nM
same,EC50,[2],136 nM
same,Ki,[4],627 nM
OC1(c2cccnc2)C2CCC1CN(C(c1ccccc1Cl)c1ccccc1Cl)C2 (centres undefined),Ki,[1],908 nM
same,Ki,[4],7260 nM
FCC1(c2ccccc2)CC2CCC(C1)N2C(c1ccccc1Cl)c1ccccc1Cl (centres undefined),Ki,[1],3150 nM
OC1(c2cccnc2)CC2CCC(C1)N2C(c1ccccc1Cl)c1ccccc1Cl (centres undefined),Ki,[1],3 nM
same,Ki,[4],42 nM
C[C@@H]1CN(C(c2ccccc2)c2ccccc2)CC[C@@]1(O)c1ccccc1,Activity,[7],70%
same,Ki,[1],142 nM
same,Ki,[4],738 nM
OC1CC2CCC(C1)N2C(c1ccccc1Cl)c1ccccc1Cl (stereo in doubt; 11a),Ki,[1],198 nM
NC(=O)C1(c2ccc(Cl)cc2)CC2CCC(C1)N2C(c1ccccc1Cl)c1ccccc1Cl (centres undefined),Ki,[1],31 nM
same,Ratio,[5],0.05
same,Ki,[4],55 nM
OC1(c2cccnn2)CC2CCC(C1)N2C(c1ccccc1Cl)c1ccccc1Cl (stereo in doubt; 11c),Ki,[1],10 nM
same,Ki,[4],470 nM
OC1(c2ccccc2)CC2CCC(C1)N2C(c1ccccc1Cl)c1ccccc1Cl (centres undefined),EC50,[6],337 nM
same,Activity,[19],Active
same,ED50,[11],0.4 mg/kg
same,Ki,[13],109 nM
same,ED50,[15],1.4 mg/kg
same,Activity,[20],inactive
same,Ki,[1],3.4 nM
same,Activity,[21],Active
same,ED50,[16],0.4 mg/kg
same,Ki,[4],22 nM
same,Ki,[17],3140 nM
Cc1ccc(C(c2ccccc2Cl)N2C3CCC2CC(O)(c2cccc(F)c2)C3)c(Cl)c1 (centres undefined),EC50,[6],894 nM
same,Ki,[1],2.7 nM
same,EC50,[2],16 nM
same,Ki,[4],57 nM
CC(C)NC(=O)C1(c2ccccc2)CC2CCC(C1)N2C(c1ccccc1Cl)c1ccccc1Cl (centres undefined),Ki,[1],10 nM
same,Ratio,[5],2.21
same,Ki,[4],333 nM
O=C(O)C1(c2ccccc2)CC2CCC(C1)N2C(c1ccccc1Cl)c1ccccc1Cl (centres undefined),Ki,[1],3 nM
same,Ki,[4],123 nM
Cc1ccnc(C2(O)C3CCC2CN(C(c2ccccc2Cl)c2ccccc2Cl)C3)c1 (centres undefined),Ki,[1],385 nM
same,Ki,[4],3590 nM
NC(=O)C1(c2ccc(Br)cc2)CC2CCC(C1)N2C(c1ccccc1Cl)c1ccccc1Cl (centres undefined),Ki,[1],40 nM
same,Ratio,[5],0.05

# Source: ChEMBL document CHEMBL1138606, “The discovery of tropane derivatives as nociceptin receptor ligands for the management of cough and anxiety” (Bioorg Med Chem Lett, 2009)
